Test [1] concerns Mycobacterium tuberculosis. Kind of test: Antibacterial activity against Mycobacterium tuberculosis H37Ra by 7H9 broth dilution method. The format is functional. On the technique in general: Dilution methods test growth across graded concentrations, often in twofold steps.
The test system of test [2] is Mycobacterium tuberculosis. Kind of test: Antibacterial activity against Mycobacterium tuberculosis H37Ra by broth microdilution method. Type of test: functional. A digest of the protocol:
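Broth microdilution in supplemented 7H9 (complete) medium with twofold drug dilutions. Inoculum 10^6 CFU/ml from cultures grown at 37°C to mid- or late-log phase. Incubated 21 days at 37°C, then turbidity inspected by eye against drug-free controls. MIC is the lowest concentration with no visible growth.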

Test [3] has as its system Mycobacterium tuberculosis. Kind of test: Antibacterial activity against Mycobacterium tuberculosis H37Ra by 7H10 agar plate method. The format is functional.
Test [4] concerns Mycobacterium tuberculosis. The test can be described thus: Antibacterial activity against Mycobacterium tuberculosis H37Ra by BACTEC method. Type of test: functional.
For test [5], the system named is Mycobacterium tuberculosis. The test can be described thus: Antibacterial activity against Mycobacterium tuberculosis H37Ra by BACTEC MGIT 960 method. Type of test: functional.
Test [6] deals with Mycobacterium tuberculosis. Kind of test: Antibacterial activity against Mycobacterium tuberculosis H37Ra by 7H11 agar plate method.

SMILES strings stand for the structures. Converted amounts (≈) assume the structure as drawn.

For orientation: MIC means the least concentration at which growth counts as inhibited. Higher therefore signals weaker potency. Consider `CC[C@@H](CO)NCCN[C@@H](CC)CO` [ETHAMBUTOL], for which the results for the MIC in test [1], in test [2] and in test [3] were 2 µg/mL (≈ 9.79 µM), 5 µg/mL (≈ 24.5 µM) and 5 µg/mL (≈ 24.5 µM), respectively.

In the case of `NNC(=O)c1ccncc1` [ISONIAZID], the MIC in test [4] was 0.03 µg/mL (≈ 0.219 µM); in test [1] it was 0.25 µg/mL (≈ 1.82 µM); in test [2], 0.2 µg/mL (≈ 1.46 µM); in test [3] it was 0.2 µg/mL (≈ 1.46 µM).

As for `NC(=O)c1cnccn1` [PYRAZINAMIDE], the MIC in test [2] is 50 µg/mL (≈ 406 µM); in test [5], 20 µg/mL (≈ 162 µM); in test [6], 50 µg/mL (≈ 406 µM).

Turning to `CO[C@H]1/C=C/O[C@@]2(C)Oc3c(C)c(O)c4c(O)c(c(/C=N/N5CCN(C)CC5)c(O)c4c3C2=O)NC(=O)/C(C)=C\C=C\[C@H](C)[C@H](O)[C@@H](C)[C@@H](O)[C@@H](C)[C@H](OC(C)=O)[C@@H]1C` [RIFAMPIN], the MIC was 0.25 µg/mL (≈ 0.304 µM) in test [4], 0.125 µg/mL (≈ 0.152 µM) in test [1], 0.2 µg/mL (≈ 0.243 µM) in test [2] and 0.2 µg/mL (≈ 0.243 µM) in test [3].

Values taken from ChEMBL document CHEMBL1649253, “New approach for drug susceptibility testing: monitoring the stress response of mycobacteria” (2009).
